# The sample as a whole holds a higher share of hits than the screen did.
# Mdm2 ligase inh – blocks human Mdm2 ubiquitin ligase activity. Q00987. cell-based MDM2 ubiquitination luciferase reporter, 2 h; 0 = plate control, 100 = twice control, blank-subtracted. signal enhancement, % at 5 µM. 0.11% of 210,000 active. AID 1230;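 active = signal enhancement of 30% or more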;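 note: luminescence tracks abundance of the self-degrading MDM2-luciferase fusion protein; higher signal means inhibition of MDM2 E3 ligase activity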
# Target sequence (Q00987 whole entry, looked up, the tested form may be a part): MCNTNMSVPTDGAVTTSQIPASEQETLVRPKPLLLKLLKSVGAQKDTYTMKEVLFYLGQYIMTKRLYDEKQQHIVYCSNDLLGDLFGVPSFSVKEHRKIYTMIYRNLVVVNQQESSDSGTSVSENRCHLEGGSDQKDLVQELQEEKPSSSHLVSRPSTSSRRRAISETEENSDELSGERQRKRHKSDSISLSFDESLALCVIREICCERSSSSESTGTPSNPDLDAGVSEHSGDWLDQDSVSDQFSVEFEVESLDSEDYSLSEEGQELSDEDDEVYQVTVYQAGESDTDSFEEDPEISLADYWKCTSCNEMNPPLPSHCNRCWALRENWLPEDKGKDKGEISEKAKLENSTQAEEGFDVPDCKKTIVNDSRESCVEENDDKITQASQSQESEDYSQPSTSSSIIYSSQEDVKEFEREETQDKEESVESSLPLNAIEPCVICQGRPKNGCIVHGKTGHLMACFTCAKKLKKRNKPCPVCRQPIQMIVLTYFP
#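 Assay system: stable mammalian line carrying autodegrading MDM2–luciferase fusion reporter; Input: 2000 cells in each well; Compound dosing: single-point 5 µM; Schedule: 2 h compound exposure at 37 °C; Signal: SteadyLite luciferase luminescence after 15 min room-temperature reagent incubation; Evaluation: % luminescence enhancement versus blank-corrected plate control mean; Benchmarks: plate controls and plate blanks.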
# S1P3 antagonist – blocks the human S1P3 receptor. Q99500. CHO S1P3 NFAT-BLA reporter, FRET fluorescence, antagonist mode. inhibition, % at 4.98 µM. 0.27% of 170,000 active;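 active = inhibition above the plate cutoff, the mean inhibition of test wells on that plate plus 3 SD, cut at about 28% in these data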;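 note: cells challenged with S1P at its EC80 of 0.8 µM; blue over green emission ratio from cleaved BLA substrate after 4 h stimulation; 0% = S1P-stimulated wells and 100% = unstimulated DMSO-only wells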
# S1P4 antag – antagonists of human S1P4 receptor; O95977; S1P4-expressing cells, antagonist mode, reporter read-out; inhibition, % at 4.98 µM; 0.26% of 220,000 active; in the data active = inhibition above about 29%;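 note: 0% = wells stimulated with agonist and 100% = vehicle wells without agonist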
# S1P4 agonist – activates the human S1P4 receptor; O95977; S1P4-expressing cell line, agonist reporter assay; activation, % at 4.98 µM; 0.35% of 220,000 active; AID 1509; in the data active = activation above about 11%;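 note: 0% = DMSO vehicle and 100% = reference agonist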
# Lmaj promast – inhibitors of Leishmania major promastigote growth. Leishmania major promastigotes, resazurin fluorescence viability. inhibition, % at 10 µM. 9% of 200,000 active; in the data active = inhibition above about 50%;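 note: promastigotes grown with compound for 44 hours at 28 °C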
# S1P4 agonist cf – confirmation of human S1P4 receptor agonists; shares compounds with S1P4 agonist; S1P4 agonist cell-based reporter assay; activation, % at 4.98 µM; 7% of 740 active; in the data active = activation above about 12%;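 note: 0% = vehicle and 100% = full reference agonist response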
# S1P1 agonist – human S1P1 agonism as S1P4 agonist counter-screen; shares compounds with S1P4 agonist; S1P1 agonist cell-based assay, activation; activation, % at 4.98 µM; 4% of 740 active; AID 1563; in the data active = activation above about 21%;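 note: 0% = vehicle wells and 100% = reference agonist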
# Active calls of the source: *; x = no result shown.
SMILES,Mdm2 ligase inh,S1P3 antagonist,S1P4 antag,S1P4 agonist,Lmaj promast,S1P4 agonist cf,S1P1 agonist
COc1ccc(CC(=O)Nc2nnc(C(C)(C)C)s2)cc1OC,-5,-9,-16,32*,-7,-1,-11
O=C(Nc1ccc(NC(=O)c2cc([N+](=O)[O-])ccc2N2CCOCC2)cc1)c1cccs1,-2,6,7,1,-3,x,x
CCN(CC)CCNC(=O)c1cc2ccccc2nc1Cl,-7,-12,-12,0,-1,x,x
c1ccc2c(c1)C(=Nn1cnnc1)c1ccccc1-2,1,x,-14,1,14,x,x
Cc1[nH][nH]c(=O)c1C(c1ccc(-c2ccc(C(=O)O)cc2)o1)c1c(C)[nH][nH]c1=O,-7,-18,-9,0,-6,x,x
Cc1ccoc1C(=O)N1CCCCC1C(=O)O (configuration not stated),-5,-13,8,0,0,x,x
COCCn1c(C)cc(/C=C2/NC(=O)N(c3cccc(Cl)c3)C2=O)c1C,-6,12,-13,105*,8,-1,-2
CCOC1CCc2c(C)nc(N)nc2S1 (configuration not stated),-12,-2,2,24*,x,-2,0
COc1ccc(NCC(=O)N/N=C2\CCCC(C)C2)cc1 (configuration not stated),-7,8,-3,23*,-2,-2,-4
CNC(=O)c1[nH]cnc1C(=O)N[C@@H](Cc1ccccc1)C(=O)OCc1ccccc1,x,-35,-26,23*,5,56*,38*
O=C(CCN1C(=O)C2C3C=CC(C3)C2C1=O)N1CCN(c2ccc([N+](=O)[O-])cc2)CC1 (configuration not stated),-10,-1,-7,0,-10,x,x
O=[N+]([O-])c1ccc(Cl)c(/C=N/N2CCN(Cc3ccccc3Cl)CC2)c1,-7,x,-12,1,2,x,x
CCOC(=O)c1nc(NCCc2ccccc2)sc1C,-3,-3,-11,30*,13,-2,-6
COc1ccccc1CNC(=O)CSc1ccc(-c2ccncc2)nn1,-13,-5,-2,29*,94*,-1,5
Nc1nc(Nc2ccc(Cl)cc2Cl)nc(C(F)(F)F)n1,9,-9,-9,30*,2,27*,-2
CCCCC(CC(O)COCC(C)C)C(=O)NN (configuration not stated),-10,4,-19,42*,-6,-2,4
O=[N+]([O-])c1ccc2[nH]c3c(c2c1)CCCC3,-2,8,6,15*,0,-3,-9
CCNC(=O)N1CCNC(=O)C1CC(=O)OC (configuration not stated),-15,-44,-21,-1,-6,x,x
Cc1ccc(Cl)cc1NC(=S)NCCCSC1CCCCC1,7,17,8,3,34,x,x
CCN(CC)c1ccc2c(C)c(Cl)c(=O)oc2c1,x,6,-4,16*,4,8,9
COc1ccc(CNCCSc2nnnn2C)cc1OC,4,x,-7,2,-4,x,x
COc1ccc(CNC(=O)CCCn2c(SCC#N)nc3cc4c(cc3c2=O)OCO4)cc1,-11,x,-15,1,0,x,x
COc1cccc(-c2ccc(=O)n(CC(=O)Nc3ccc(S(=O)(=O)NCC(C)C)cc3)n2)c1,-8,-7,6,2,-6,x,x
O=C(c1ccc(NC(=S)Nc2ccc(Cl)c(Cl)c2)cc1)N1CCCC1,-19,-18,-24,23*,-5,-2,-2
CCCSc1nnc(NC(=O)Nc2ccc(F)cc2)s1,-3,x,-3,61*,-4,-2,2
SMILES,Mdm2 ligase inh,S1P3 antagonist,S1P4 antag,S1P4 agonist,Lmaj promast,S1P4 agonist cf,S1P1 agonist
CCN(CC)C(=O)Oc1ccc(Br)cc1C(=O)Nc1ccc(F)cc1F,-12,-18,6,0,x,x,x
O=S(=O)(c1ccc(Cl)cc1)N1CCN(c2nc(-c3cccs3)nc3ccccc23)CC1,9,-15,-5,15*,26,-2,6
Cc1cc(=O)n(CC(C)O)c(O)c1C#N (configuration not stated),-1,5,1,-1,-3,x,x
Cc1nc(-c2ccncc2)sc1C(=O)Nc1ccc(Br)cc1,-3,-14,4,20*,-1,-1,-8
O=C(NNC(=O)c1ccccc1Cl)c1cc2cc(OC(F)(F)F)ccc2[nH]1,-1,-11,-3,-1,x,x,x
Cc1onc(-c2c(Cl)cccc2Cl)c1C(=O)ONC(=O)c1ccccc1,-10,-7,6,3,x,x,x
Cc1ccc(NC(=O)CN(C)C(=O)CCCN2C(=O)c3ccccc3C2=O)cc1,-4,-10,-6,38*,-4,-2,-9
CCCn1c(C)cc(C(=O)COc2ccc(C)nc2[N+](=O)[O-])c1C,-13,-5,-12,-1,0,x,x
Cc1ccc(C)c(NC2=C(Cl)C(=O)OC2OC(C)C)c1 (configuration not stated),18,1,-9,2,9,x,x
O=C(CN1C(=O)c2ccccc2C1=O)N1CCN(C2c3ccccc3-c3ccccc32)CC1,4,-37,-18,1,27,x,x
COCC(=O)Nc1nc(-c2ccc([N+](=O)[O-])cc2)cs1,-13,-14,-1,-1,-7,x,x
N#C/C(=C\c1cccs1)C(=O)c1ccccc1Cl,-21,2,24,36*,x,-2,-9
CC1CN(CC(O)COC(c2ccccc2)c2ccccc2)CC(C)O1 (configuration not stated),-11,-15,-9,57*,86*,-1,5
COc1ccc(C2CC(c3cccs3)=NN2c2ccc(C=O)cc2)cc1 (configuration not stated),-10,17,-6,23*,92*,17*,21*
Cc1ccc2[nH]c(=O)c(CN(CC3CCCO3)S(=O)(=O)c3cccc4nsnc34)cc2c1 (configuration not stated),-11,-18,-24,0,13,x,x
Cc1ccc(NC(=O)Cn2cnc3ccccc32)cc1C,-4,-7,0,58*,13,-2,3
COc1ccc(-c2c(C#N)c(N)nc3c2CCc2ccccc2-3)cc1OC,-24,x,-13,14*,14,18*,10
CN(c1nc2nonc2nc1NC1CC1)C1CCOC1 (configuration not stated),5,5,-5,12*,0,-2,5
O=[N+]([O-])c1ccc(COc2ccc(-c3[nH]ncc3-c3ccc(Cl)cc3)c(O)c2)cc1,-13,-3,-3,114*,73*,-2,-1
Cc1nn(Cc2ccc(Cl)c(Cl)c2)c(C)c1NC(=O)c1cc(-c2ccc3c(c2)OCO3)on1,3,41,11,22*,77*,-2,-2
Cc1cc(C)n(-c2nc3ccccc3nc2N2CCCC2)n1,-23,x,-2,87*,-1,-2,-7

# Source: PubChem
